Columns and labels:
[1] = molecular target: Cytochrome P450 3A4 (Homo sapiens, UniProt P08684); test: Inhibition of CYP3A4 (unknown origin); assay type: ADME
[2] = molecular target: Cytochrome P450 2C9 (Homo sapiens, UniProt P11712); test: Inhibition of CYP2C9 (unknown origin); assay type: ADME
[3] = molecular target: T1, Cytochrome P450 2B6 (Homo sapiens, UniProt P20813); test: Inhibition of CYP2B6 (unknown origin); assay type: ADME
T1 sequence (P20813 whole entry): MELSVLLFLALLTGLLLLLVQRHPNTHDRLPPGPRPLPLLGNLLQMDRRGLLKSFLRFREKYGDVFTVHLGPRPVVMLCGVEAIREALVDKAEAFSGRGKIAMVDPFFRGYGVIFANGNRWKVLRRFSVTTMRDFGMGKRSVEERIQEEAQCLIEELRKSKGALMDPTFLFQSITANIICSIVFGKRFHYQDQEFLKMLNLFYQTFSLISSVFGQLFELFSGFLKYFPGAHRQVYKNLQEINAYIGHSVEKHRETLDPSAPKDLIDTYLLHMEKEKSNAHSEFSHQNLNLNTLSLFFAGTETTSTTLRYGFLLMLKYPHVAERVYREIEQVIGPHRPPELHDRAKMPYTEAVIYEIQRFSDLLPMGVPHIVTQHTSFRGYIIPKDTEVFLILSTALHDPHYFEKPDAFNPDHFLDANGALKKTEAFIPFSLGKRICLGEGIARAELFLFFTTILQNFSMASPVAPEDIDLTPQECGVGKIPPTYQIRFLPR

[4] = molecular target: Cytochrome P450 2D6 (Homo sapiens, UniProt P10635); test: Inhibition of CYP2D6 (unknown origin); assay type: ADME
[5] = molecular target: Histamine H3 receptor (Homo sapiens, UniProt Q9Y5N1); test: Displacement of [3H]N-alpha-methylhistamine from recombinant human histamine H3 receptor transfected in CHO cell membranes after 1 hr by scintillation counting analysis
How it was run: (§1)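 Radioligand displacement of [3H]N-α-methylhistamine using membranes from CHO cells stably transfected with recombinant human or rat H3 receptor. Ki is presented as a range of multiple experiments (n ≥ 3).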

[6] = Drug metabolism in human liver microsomes at 5 uM after 20 mins; assay type: ADME, Microsome; conditions: read-out: Drug metabolism
How it was run: (§2)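 Substrate at 5 µM incubated at 37 °C for 20 min with in-house liver microsome preparations (human, mouse or rat). Reported as the percentage of parent compound metabolized.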

[7] = system: Salmonella typhimurium; test: Mutagenic activity in Salmonella typhimurium by Ames test; assay type: toxicity, organism-based; conditions: salmonella enterica subsp. enterica serovar typhimurium
[8] = molecular target: T2, hERG (KCNH2) (Homo sapiens, UniProt Q12809); test: Inhibition of human ERG transfected in CHO cells at 1 uM by patch clamp assay relative to control; assay type: cell-based; conditions: CHO cells transfected with human ERG
How it was run: (§3)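 Whole-cell patch clamp on CHO cells stably transfected with the human ERG gene.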

[9] = molecular target: T2, hERG (KCNH2); test: Inhibition of human ERG transfected in CHO cells at 10 uM by patch clamp assay relative to control; assay type: cell-based; conditions: CHO cells transfected with human ERG; how it was run: as §3
[10] = molecular target: Cytochrome P450 2C19 (Homo sapiens, UniProt P33261); test: Inhibition of CYP2C19 (unknown origin); assay type: ADME
[11] = Genotoxicity in micronucleus (unknown origin)
[12] = Drug metabolism in rat liver microsomes at 5 uM after 20 mins; assay type: ADME, Microsome; conditions: read-out: Drug metabolism; how it was run: as §2
[13] = molecular target: Histamine H3 receptor (Rattus norvegicus, UniProt Q9QYN8); test: Displacement of [3H]N-alpha-methylhistamine from recombinant rat histamine H3 receptor transfected in CHO cell membranes after 1 hr by scintillation counting analysis; set-up: species or system Membrane; how it was run: as §1
[14] = molecular target: T3, Cytochrome P450 1A2 (Homo sapiens, UniProt P05177); test: Inhibition of CYP1A2 (unknown origin); assay type: ADME
T3 sequence (P05177 whole entry): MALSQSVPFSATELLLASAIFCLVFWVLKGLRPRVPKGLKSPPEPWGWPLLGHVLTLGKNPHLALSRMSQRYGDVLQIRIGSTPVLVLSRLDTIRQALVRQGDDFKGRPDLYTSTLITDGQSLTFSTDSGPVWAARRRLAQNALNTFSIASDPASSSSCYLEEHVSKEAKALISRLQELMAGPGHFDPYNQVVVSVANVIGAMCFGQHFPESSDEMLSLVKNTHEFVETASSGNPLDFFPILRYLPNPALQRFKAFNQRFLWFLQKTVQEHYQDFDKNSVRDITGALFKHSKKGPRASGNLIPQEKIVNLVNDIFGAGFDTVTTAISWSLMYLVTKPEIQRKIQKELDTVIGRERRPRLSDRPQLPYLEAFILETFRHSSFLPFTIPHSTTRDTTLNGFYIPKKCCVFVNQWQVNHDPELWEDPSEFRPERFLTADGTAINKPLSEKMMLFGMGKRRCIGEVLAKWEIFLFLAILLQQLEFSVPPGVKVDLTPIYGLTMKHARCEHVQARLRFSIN

[15] = Drug metabolism in mouse liver microsomes at 5 uM after 20 mins; assay type: ADME, Microsome; conditions: read-out: Drug metabolism; how it was run: as §2

T2 sequence (Q12809 whole entry): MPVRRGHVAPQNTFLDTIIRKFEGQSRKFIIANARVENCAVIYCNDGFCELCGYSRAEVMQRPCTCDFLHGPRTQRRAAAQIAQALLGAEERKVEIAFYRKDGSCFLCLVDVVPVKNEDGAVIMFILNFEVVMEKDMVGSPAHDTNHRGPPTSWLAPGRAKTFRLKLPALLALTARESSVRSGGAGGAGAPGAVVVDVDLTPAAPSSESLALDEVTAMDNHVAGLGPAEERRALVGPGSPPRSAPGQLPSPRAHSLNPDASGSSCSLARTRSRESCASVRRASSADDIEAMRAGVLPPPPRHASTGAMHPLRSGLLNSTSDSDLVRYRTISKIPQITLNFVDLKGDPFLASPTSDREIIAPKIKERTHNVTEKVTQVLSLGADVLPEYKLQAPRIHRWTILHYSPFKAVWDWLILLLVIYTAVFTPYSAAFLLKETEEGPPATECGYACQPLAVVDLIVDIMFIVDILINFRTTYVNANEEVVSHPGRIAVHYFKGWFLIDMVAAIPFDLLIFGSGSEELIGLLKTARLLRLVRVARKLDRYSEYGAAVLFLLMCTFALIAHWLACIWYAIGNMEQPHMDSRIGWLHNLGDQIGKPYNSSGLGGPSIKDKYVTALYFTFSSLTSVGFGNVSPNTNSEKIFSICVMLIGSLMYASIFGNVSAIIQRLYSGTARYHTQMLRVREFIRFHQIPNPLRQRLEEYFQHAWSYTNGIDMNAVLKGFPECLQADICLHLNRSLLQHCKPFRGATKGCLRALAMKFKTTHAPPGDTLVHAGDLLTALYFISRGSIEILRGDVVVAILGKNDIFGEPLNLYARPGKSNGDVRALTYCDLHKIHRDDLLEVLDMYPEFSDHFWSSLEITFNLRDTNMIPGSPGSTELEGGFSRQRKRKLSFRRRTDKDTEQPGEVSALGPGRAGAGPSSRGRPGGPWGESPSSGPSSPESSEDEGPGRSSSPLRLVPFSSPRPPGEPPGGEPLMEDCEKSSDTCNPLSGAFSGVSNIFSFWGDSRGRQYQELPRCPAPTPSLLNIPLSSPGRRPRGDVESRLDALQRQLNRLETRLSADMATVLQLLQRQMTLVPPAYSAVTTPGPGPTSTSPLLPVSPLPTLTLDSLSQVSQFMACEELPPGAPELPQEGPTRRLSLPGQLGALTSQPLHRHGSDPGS
Sequence of Cytochrome P450 2C19 (P33261 whole entry): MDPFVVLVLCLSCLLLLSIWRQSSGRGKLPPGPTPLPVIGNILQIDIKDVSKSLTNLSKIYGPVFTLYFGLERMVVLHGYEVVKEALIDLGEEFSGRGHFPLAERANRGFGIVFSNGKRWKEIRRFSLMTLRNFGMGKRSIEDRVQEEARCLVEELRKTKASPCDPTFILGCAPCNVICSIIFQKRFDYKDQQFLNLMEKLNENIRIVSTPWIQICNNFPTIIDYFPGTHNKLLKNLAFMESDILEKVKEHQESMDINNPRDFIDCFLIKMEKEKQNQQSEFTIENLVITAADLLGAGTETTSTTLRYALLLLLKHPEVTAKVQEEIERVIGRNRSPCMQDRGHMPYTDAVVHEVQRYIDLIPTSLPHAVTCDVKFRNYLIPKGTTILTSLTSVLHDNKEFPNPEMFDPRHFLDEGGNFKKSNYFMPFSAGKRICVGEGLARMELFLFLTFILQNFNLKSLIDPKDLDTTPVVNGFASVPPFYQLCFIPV
Sequence of Histamine H3 receptor (Rattus norvegicus, UniProt Q9QYN8) (Q9QYN8 whole entry): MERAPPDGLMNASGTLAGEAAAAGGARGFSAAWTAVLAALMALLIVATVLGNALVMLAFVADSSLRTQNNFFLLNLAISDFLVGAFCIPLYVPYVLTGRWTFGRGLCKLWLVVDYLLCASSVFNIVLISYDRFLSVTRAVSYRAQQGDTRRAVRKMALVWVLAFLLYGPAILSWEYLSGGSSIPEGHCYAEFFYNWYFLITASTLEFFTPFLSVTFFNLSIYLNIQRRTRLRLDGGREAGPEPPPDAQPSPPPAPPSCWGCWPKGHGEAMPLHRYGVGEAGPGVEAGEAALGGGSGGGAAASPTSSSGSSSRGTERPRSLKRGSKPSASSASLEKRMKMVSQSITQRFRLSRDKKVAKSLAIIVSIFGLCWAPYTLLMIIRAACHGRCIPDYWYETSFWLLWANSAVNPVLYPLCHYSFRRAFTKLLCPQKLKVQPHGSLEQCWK
Sequence of Histamine H3 receptor (Homo sapiens, UniProt Q9Y5N1) (Q9Y5N1 whole entry): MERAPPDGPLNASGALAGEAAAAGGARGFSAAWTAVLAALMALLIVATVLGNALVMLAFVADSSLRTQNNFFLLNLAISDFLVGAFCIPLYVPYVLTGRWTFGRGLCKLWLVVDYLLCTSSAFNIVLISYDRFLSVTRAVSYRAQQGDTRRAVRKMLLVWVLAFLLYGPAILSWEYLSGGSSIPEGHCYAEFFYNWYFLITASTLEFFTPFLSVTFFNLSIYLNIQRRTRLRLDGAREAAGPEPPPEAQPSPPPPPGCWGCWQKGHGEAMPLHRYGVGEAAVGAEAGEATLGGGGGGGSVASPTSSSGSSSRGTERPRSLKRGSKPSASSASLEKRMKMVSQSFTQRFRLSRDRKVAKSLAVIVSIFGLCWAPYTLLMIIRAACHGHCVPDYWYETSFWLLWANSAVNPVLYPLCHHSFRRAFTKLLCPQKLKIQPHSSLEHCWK
Sequence of Cytochrome P450 2D6 (P10635 whole entry): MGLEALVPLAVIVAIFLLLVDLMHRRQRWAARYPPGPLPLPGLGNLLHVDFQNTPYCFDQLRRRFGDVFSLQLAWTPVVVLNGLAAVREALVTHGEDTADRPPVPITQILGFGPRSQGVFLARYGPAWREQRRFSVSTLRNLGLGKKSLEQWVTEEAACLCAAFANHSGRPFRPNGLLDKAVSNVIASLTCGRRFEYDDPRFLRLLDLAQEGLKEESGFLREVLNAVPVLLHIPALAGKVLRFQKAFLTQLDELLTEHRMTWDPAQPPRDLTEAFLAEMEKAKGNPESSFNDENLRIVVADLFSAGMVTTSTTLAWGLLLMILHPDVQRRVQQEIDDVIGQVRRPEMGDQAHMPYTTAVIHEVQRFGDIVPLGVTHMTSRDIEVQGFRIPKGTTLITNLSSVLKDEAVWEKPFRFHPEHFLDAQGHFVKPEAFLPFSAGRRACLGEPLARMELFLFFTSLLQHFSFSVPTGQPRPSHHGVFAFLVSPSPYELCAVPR
Sequence of Cytochrome P450 2C9 (P11712 whole entry): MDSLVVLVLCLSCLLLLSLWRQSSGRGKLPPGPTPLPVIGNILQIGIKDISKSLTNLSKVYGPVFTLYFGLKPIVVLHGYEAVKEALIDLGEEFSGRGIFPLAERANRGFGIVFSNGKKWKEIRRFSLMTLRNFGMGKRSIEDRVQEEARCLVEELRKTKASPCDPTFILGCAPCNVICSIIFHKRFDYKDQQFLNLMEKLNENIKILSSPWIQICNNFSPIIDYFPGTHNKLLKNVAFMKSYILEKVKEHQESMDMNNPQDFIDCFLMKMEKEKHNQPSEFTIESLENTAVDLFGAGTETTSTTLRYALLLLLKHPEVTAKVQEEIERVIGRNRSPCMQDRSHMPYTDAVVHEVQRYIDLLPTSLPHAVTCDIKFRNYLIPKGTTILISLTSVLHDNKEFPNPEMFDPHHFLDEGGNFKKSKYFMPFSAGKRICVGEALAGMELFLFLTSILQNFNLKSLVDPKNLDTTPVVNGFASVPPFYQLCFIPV
Sequence of Cytochrome P450 3A4 (P08684 whole entry): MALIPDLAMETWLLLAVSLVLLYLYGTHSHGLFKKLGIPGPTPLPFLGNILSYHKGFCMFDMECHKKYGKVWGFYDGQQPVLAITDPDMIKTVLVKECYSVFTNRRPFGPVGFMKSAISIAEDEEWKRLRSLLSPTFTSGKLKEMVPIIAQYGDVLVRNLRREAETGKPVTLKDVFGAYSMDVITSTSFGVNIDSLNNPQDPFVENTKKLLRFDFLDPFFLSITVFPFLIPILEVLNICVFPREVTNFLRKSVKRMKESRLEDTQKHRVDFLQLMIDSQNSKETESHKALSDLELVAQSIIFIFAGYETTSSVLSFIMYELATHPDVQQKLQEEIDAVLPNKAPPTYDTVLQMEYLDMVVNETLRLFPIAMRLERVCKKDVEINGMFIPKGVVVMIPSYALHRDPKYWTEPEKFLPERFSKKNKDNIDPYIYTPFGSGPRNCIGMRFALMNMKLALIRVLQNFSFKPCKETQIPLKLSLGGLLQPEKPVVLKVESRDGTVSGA

Cc1cc(N2CC[C@@H](N3CCC[C@H]3C)C2)ccc1NC(=O)c1cc(F)ccc1C
IC50 [1]: > 30 µM | IC50 [2]: > 30 µM | IC50 [3]: > 30 µM | IC50 [4]: > 30 µM | Ki [5]: 0.3 µM | metabolised at 20 min, 5 µM [6]: 8% | Activity [7]: Non-toxic | inhibition at 1 µM [8]: 33.7% | inhibition at 10 µM [9]: 77.5% | IC50 [10]: > 30 µM | Activity [11]: Non-toxic | metabolised at 20 min, 5 µM [12]: 27% | Ki [13]: 0.0737 µM | IC50 [14]: > 30 µM | metabolised at 20 min, 5 µM [15]: 17%

Reference: ChEMBL document CHEMBL2401654, “Synthesis, characterization, and biological assessment of the four stereoisomers of the H(3) receptor antagonist 5-fluoro-2-methyl-N-[2-methyl-4-(2-methyl[1,3']bipyrrolidinyl-1'-yl)phenyl]benzamide” (Bioorg Med Chem Lett, 2013)
